Bioassay records: PubChem BioAssay, The Scripps Research Institute Molecular Screening Center
ABHD4 inh: ABHD4 inhibitors, primary screen, biochemical, fluorescence polarization, mouse; 370,000 tested, 0.54% active; (Lyso)-N-acylphosphatidylethanolamine lipase (Mus musculus), Q8VD66; AID 720543, 2013; purified mABHD4, FP-Rh probe fluorescence polarization; inhibition, % at 8.92 µM;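 active = inhibition exceeding the mean over every tested compound plus 3 SD, cut at about 30% in these data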;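 also: 0% = plate median of compound wells and 100% = S159A mutant with DMSO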
Target sequence (Q8VD66 whole entry, looked up): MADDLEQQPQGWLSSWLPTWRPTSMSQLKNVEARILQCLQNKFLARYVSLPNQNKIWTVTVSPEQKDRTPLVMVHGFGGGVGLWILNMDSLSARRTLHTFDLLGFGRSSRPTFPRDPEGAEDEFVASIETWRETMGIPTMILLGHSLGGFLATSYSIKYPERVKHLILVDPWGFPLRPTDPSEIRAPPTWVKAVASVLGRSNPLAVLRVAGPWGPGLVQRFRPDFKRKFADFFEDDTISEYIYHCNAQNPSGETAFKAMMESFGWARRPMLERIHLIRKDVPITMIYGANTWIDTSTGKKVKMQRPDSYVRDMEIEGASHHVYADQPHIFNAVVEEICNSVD
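Test system: mouse ABHD4 enzyme, wild type. Reagent: FP-Rh fluorescent activity-based probe, added after compound pre-incubation. Timing: pre-incubation 45 min, probe exposure 60 min, at 25 °C. Technique: FP readout, ex 525 nm / em 598 nm. Benchmarks: high control S159A mutant with DMSO, low control median of compound wells.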
pPAFAH inh: pPAFAH enzyme inhibitors, primary screen, biochemical, fluorescence polarization, human | Platelet-activating factor acetylhydrolase (Homo sapiens), Q13093 | recombinant pPAFAH, FP-rhodamine probe fluorescence polarization | inhibition, % at 3.39 µM | 330,000 tested, 1.5% active | AID 463082, 2010;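 active = inhibition above the mean inhibition across the screen plus 3 SD, cut at about 25% in these data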;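 also: inhibitors block binding of the rhodamine activity-based probe so polarization drops; 0% = enzyme with DMSO and 100% = wells lacking pPAFAH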
PAFAH1B3 FP inh: PAFAH1B3 enzyme inhibitors, primary screen, biochemical, fluorescence polarization, human; Platelet-activating factor acetylhydrolase IB subunit alpha1 (Homo sapiens), Q15102; recombinant PAFAH1B3, FP-rhodamine probe; inhibition, % at 3.39 µM; 340,000 tested, 0.28% active; AID 492972, 2010;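 active = inhibition above the screen-wide average of all tested compounds plus 3 SD, cut at about 25% in these data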;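 also: 0% = enzyme with DMSO only and 100% = wells lacking PAFAH1B3 protein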
PAFAH2 inh: PAFAH2 enzyme inhibitors, primary screen, biochemical, fluorescence polarization, human | Platelet-activating factor acetylhydrolase 2, cytoplasmic (Homo sapiens), Q99487 | recombinant PAFAH2, FP-rhodamine activity probe | inhibition, % at 3.39 µM | 340,000 tested, 0.99% active | AID 492956, 2010;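 active = inhibition above the mean over all tested compounds plus 3 SD, cut at about 30% in these data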;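 also: inhibitors block probe labeling of enzyme so polarization drops; 0% = enzyme with DMSO and 100% = wells lacking PAFAH2 protein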
PAFAH1B2 inh: PAFAH1B2 enzyme inhibitors, primary screen, biochemical, fluorescence polarization, human; AID 492953, 2010; 340,000 tested, 1.2% active; recombinant PAFAH1B2, FP-rhodamine activity probe; Platelet-activating factor acetylhydrolase IB subunit alpha2 (Homo sapiens), P68402; inhibition, % at 3.39 µM;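 active = inhibition above the mean of all tested compounds plus 3 SD, cut at about 24% in these data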;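 also: 0% = enzyme with DMSO and 100% = wells lacking PAFAH1B2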
Target sequence (P68402 whole entry, looked up): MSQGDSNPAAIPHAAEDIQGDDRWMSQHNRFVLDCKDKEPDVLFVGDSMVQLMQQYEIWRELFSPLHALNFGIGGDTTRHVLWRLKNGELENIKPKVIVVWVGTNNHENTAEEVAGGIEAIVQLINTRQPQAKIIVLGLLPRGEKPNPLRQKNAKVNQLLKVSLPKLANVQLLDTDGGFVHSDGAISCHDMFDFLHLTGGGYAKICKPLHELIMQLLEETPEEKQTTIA
HTRA1 inhibitor: HTRA1 serine protease inhibitors, primary screen, biochemical, fluorescence polarization, HTS. Q92743. recombinant HTRA1, FP-rhodamine activity-based probe. inhibition, % at 5.96 µM. 340,000 tested, 0.5% active. AID 504803, 2011; in the data active = inhibition above about 36%;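 also: 0% = enzyme with DMSO and 100% = wells lacking enzyme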
* = called active by the depositor; · = no result shown. Most compounds without a hit are left out; they make up all but 2.8% or so of the library.

SMILES | ABHD4 inh | pPAFAH inh | PAFAH1B3 FP inh | PAFAH2 inh | PAFAH1B2 inh | HTRA1 inhibitor
O=c1ccc2ccccc2c2ccccc12 | 3.3 | · | · | · | · | ·
Cc1cccc(CCNC(=O)c2ccc3c(c2)ncn3C2CCCCC2)c1 | -4.5 | · | · | · | · | ·
COc1ccc(CN2C3=N[C@H](c4ccccc4)CC(=O)N3/C(=C\c3ccccc3)C2c2ccco2)c(OC)c1 (some centres not stated) | 2.1 | · | · | · | · | ·
O=C(O)c1ccn2c(C(=O)c3ccccc3)c(-c3ccccc3)cc2c1 | -2.9 | 16.1 | 4.2 | 1.2 | 38.0* | -1.8
COc1ccccc1N(Cc1ccccc1)S(=O)(=O)c1cccc(C(=O)O)c1 | -14.9 | 34.0* | 8.1 | -2.5 | 7.1 | -4.5
Cc1ccc2nc(N/N=C\c3ccc([N+](=O)[O-])o3)nc(-c3ccccc3)c2c1 | -4.9 | 12.1 | 4.6 | 5.4 | -2.6 | -6.4
N#Cc1ccsc1NC(=O)CSc1nnc(-c2ccccc2)o1 | 0.2 | 34.1* | 1.7 | 6.8 | 0.2 | -4.1
CC(C)(C)n1cnc2cc(NCc3ccc(Br)cc3)ccc21 | 14.7 | 8.1 | 5.8 | 1.1 | 33.6* | 6.5
Cc1noc(/C=C/N(C)C)c1S(=O)(=O)N1CCCC(C(=O)NCCC2=CCCCC2)C1 (configuration not stated) | -10.4 | 25.2* | 2.1 | -2.2 | 19.7 | -53.6
COc1ccc(NC(=O)C2CCC2)cc1S(=O)(=O)Nc1cc(C)ccc1Br | -8.6 | 29.2* | 6.0 | 0.3 | 4.7 | -29.9
O=C(O)c1ccc2c(c1)C(=O)/C(=C/c1ccccc1)C2=O | 30.8* | 27.4* | 39.3* | 12.8 | 20.8 | 7.0
CN(C)c1nc(OCCNC(=O)Nc2ccc(Cl)cc2)nc(N(C)C)n1 | -2.6 | 25.5* | 6.7 | -1.9 | 4.0 | 14.7
O=C(NCCCc1ccccc1)[C@H](Cc1c[nH]c2ccccc12)NC1(C(=O)NCCc2c[nH]c3ccccc23)CCC1 | -13.3 | · | · | · | · | ·
O=C1N(c2ccccc2)CC2CC(c3ccccc3)N3CCCC123 (configuration not stated) | 4.9 | · | · | · | · | ·
Cc1ccc(C(=O)Nc2ccc3c(c2)OCO3)o1 | -9.1 | 3.4 | 4.9 | -1.2 | -0.7 | 1.8
N#CC1=C(N)SC(N)=C(C#N)C1c1ccoc1 | · | 68.4* | · | · | · | ·
Cc1cccc(NC(=O)/C(C#N)=C/c2ccc(F)cc2)n1 | 7.7 | 13.6 | 3.4 | 2.0 | 8.1 | -0.5
Cc1ccc(OCc2nnc(NC(=O)c3ccco3)s2)cc1 | 0.9 | -3.1 | 4.6 | 1.6 | 25.2* | -1.1
Cc1c(C)c2cc(Cl)c(O)c(CN(C)C)c2oc1=O | 1.5 | -0.3 | 3.0 | 0.0 | 0.4 | 6.3
COc1ccc(Sc2ccc(/C=C3\C(=O)NN(c4ccccc4)C3=O)o2)cc1 | 20.5 | 29.1* | 14.9 | 33.6* | 42.1* | 4.8
c1nc(NC[C@@H]2CCCO2)c2cc(-c3ccc4c(c3)OCO4)ccc2n1 | 12.0 | · | · | · | · | ·
C=CCNc1nc(C(=O)OCC(=O)NCc2cccc(Cl)c2)cs1 | 4.5 | 24.8* | 4.0 | 28.5 | 2.4 | -12.8
COc1ccc(-n2c(SCC(=O)NN=Cc3c(O)ccc4ccccc34)nnc2-c2ccc(C(C)(C)C)cc2)cc1 | 11.6 | · | · | · | · | ·
Cc1ccc(NC(=O)CCSCCC(=O)Nc2ccc(C)c(C)c2)cc1C | -2.6 | 4.5 | -7.9 | -15.0 | 28.6* | -24.2
O=C(NCc1ccc(F)c(F)c1)C1CCC(CNS(=O)(=O)c2cccc3cccnc23)CC1 (configuration not stated) | -8.9 | · | · | · | · | ·
SMILES | ABHD4 inh | pPAFAH inh | PAFAH1B3 FP inh | PAFAH2 inh | PAFAH1B2 inh | HTRA1 inhibitor
Cc1ccc(CNc2ccc3c(c2)OCO3)cc1 | · | 18.7 | 1.0 | 2.7 | 3.9 | 48.7*
Cc1ccc(NCc2ccccc2OCc2ccccc2F)cc1 | 0.4 | 7.2 | -4.0 | 0.7 | 4.2 | -9.0
CCCC1CCC2(CC1)CCC2OC(=S)Nc1cccc(C(F)(F)F)c1 (configuration not stated) | -5.3 | · | · | · | · | ·
O=S(c1ccccc1)C(c1ccccc1)c1ccccc1 (configuration not stated) | 1.2 | · | 13.3 | 4.5 | 24.2* | -2.3
COC(=O)[C@H]1C[C@]2(C/C=C(\C)CCC=C(C)C)c3ccccc3N[C@H]2N1 | -2.1 | · | · | · | · | ·
COCCOC(=O)c1c(C)nc(SCC(=O)Nc2ccc(OC)cc2)c(C#N)c1-c1ccco1 | -9.1 | 27.2* | 5.0 | 1.1 | -2.6 | -8.9
CC1CCc2c(sc(NS(=O)(=O)c3ccccc3)c2C(=O)OC(C)C)C1 (configuration not stated) | 12.6 | 25.2* | -2.5 | 6.0 | 3.0 | 0.0
COc1ccc(OC)c(/C=N/c2oc(-c3ccco3)c(-c3ccco3)c2C#N)c1 | 15.3 | 29.6* | 4.9 | 11.1 | 4.8 | 12.8
O=C(CN(c1cccc(Br)c1)S(=O)(=O)c1ccccc1)N/N=C/c1cc([N+](=O)[O-])ccc1O | 3.7 | 24.6* | · | · | · | ·
CCn1c(COc2ccc(C)cc2)nnc1SCC(=O)Nc1ccc(Oc2ccccc2)cc1 | 4.4 | · | · | · | · | ·
CC1=NNC(=O)C1CC(=O)N/N=C/C(C)=C/c1ccccc1 (configuration not stated) | -3.3 | 0.4 | -3.6 | -2.7 | -1.8 | 5.6
O=S(=O)(Nc1cccc(-c2ccc(N3CCCCCC3)nn2)c1)c1cccc(F)c1 | -47.7 | 26.8* | -3.3 | 4.7 | 7.1 | -62.1
O=C(COC(=O)C1CC2C=CC1C2)NCCc1ccccc1 (configuration not stated) | -2.6 | 1.1 | 8.5 | 3.1 | 1.8 | 8.8
Cc1ccc(Cl)cc1NS(=O)(=O)Cc1ccccc1 | 3.9 | 30.5* | 1.2 | 5.8 | 3.4 | -1.6
COC(=O)c1cc(-c2ccc3ccccc3c2)c(=O)n2c1CCC2 | -1.8 | · | · | · | · | ·
COc1cc(OC)c(N(C)S(=O)(=O)c2cccc(C(=O)OCC(=O)NCc3ccco3)c2)cc1Cl | -0.8 | 33.0* | 2.6 | 32.3* | 3.7 | -20.8
CCCCCCCCCCCCCCCC[N+](C)(C)CCN(Cc1ccc(OC)cc1)c1ncccn1 | · | 31.8* | 10.8 | 14.1 | 2.0 | 52.4*
CCOc1ncccc1C(=O)OC(C)C(=O)NC1CCCCC1 (configuration not stated) | -0.4 | · | 2.7 | 1.6 | 0.5 | 2.5
CC(C)c1ccc(/C=C2\Oc3c(ccc(O)c3CN3CCN(C)CC3)C2=O)cc1 | 10.3 | 14.3 | 8.2 | 75.7* | 25.2* | -6.3
COc1cccc(OCC(=O)N(Cc2nc(-c3ccc(Cl)cc3)no2)C(C)C)c1 | -6.9 | 26.2* | 8.0 | -7.1 | -1.6 | -43.7
